Measurements: ChEMBL document CHEMBL4041496, “Natural-Based Indirubins Display Potent Cytotoxicity toward Wild-Type and T315I-Resistant Leukemia Cell Lines” (J Nat Prod, 2016)
Calls of active or inactive are those of the source. No rule for the calls is given here.

Tests used:
KCL-22 [1] = assay: Cytotoxicity against human KCL22 cells assessed as reduction in cell viability at 1 uM after 48 hrs by MTS assay; format: functional, cell-based
Method in brief: (§1)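 Single-concentration screen: KCL-22 cells, or KCL-22 cells expressing T315I mutant Bcr-Abl, grown in RPMI-1640 with 10% FBS. Cells were seeded at 10 000/well, held overnight at 37 °C in 5% CO2, then exposed to 1 μM compound for 48 h, with DMSO as vehicle control. Viability was read by MTS tetrazolium-to-formazan conversion, absorbance 490 nm, in triplicate.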

KCL-22 [2] = assay: Cytotoxicity against human KCL22 cells harboring ABL1 T315I mutant assessed as reduction in cell viability at 1 uM after 48 hrs by MTS assay; format: functional, cell-based; method in brief: as §1

SMILES | Activity (KCL-22 [1]) | Activity (KCL-22 [2])
COC(=O)c1ccc2c(c1)N/C(=C1\C(=O)Nc3c1cccc3C(F)(F)F)C2=O | inactive | inactive
O=C1Nc2c(cccc2C(F)(F)F)/C1=C1/Nc2cc(C(=O)O)ccc2/C1=N\O | inactive | inactive
CN1C(=O)/C(=C2\Nc3ccccc3\C2=N/O)c2cccc(Cl)c21 | inactive | inactive
Nc1cc2c(cc1Br)NC(=O)/C2=C1\Nc2ccccc2\C1=N/O | inactive | inactive
O=C1Nc2c(Br)cccc2/C1=C1/Nc2ccc(-c3nnn[nH]3)cc2/C1=N\O | inactive | inactive
O=C1Nc2c(Br)cccc2/C1=C1/Nc2ccc(/C=N/O)cc2/C1=N\O | inactive | inactive
COC(=O)c1ccc2c(c1)C(=N\O)/C(=C1/C(=O)Nc3c1cccc3C(F)(F)F)N2 | inactive | inactive
CN1C(=O)/C(=C2\Nc3ccccc3\C2=N/OCCN2CCNCC2)c2cccc(Br)c21 | inactive | inactive
COC(=O)c1ccc2c(c1)NC(=C1\C(=O)Nc3c(Br)cccc31)/C2=N/OCCN1CCNCC1 | inactive | inactive
CN1C(=O)/C(=C2\Nc3ccccc3C2=O)c2cccc(I)c21 | inactive | inactive
COC(=O)c1ccc2c(c1)C(=N\OCCN1CCNCC1)/C(=C1/C(=O)Nc3c(Br)cccc31)N2 | inactive | inactive
O=C1Nc2c(F)cccc2/C1=C1/Nc2ccccc2/C1=N\O | inactive | inactive
O=C1Nc2c(cccc2C(F)(F)F)/C1=C1/Nc2cc(C(=O)O)ccc2/C1=N\OCCN1CCNCC1 | inactive | inactive
COC(=O)c1ccc2c(c1)NC(=C1\C(=O)Nc3c1cccc3C(F)(F)F)/C2=N/O | inactive | inactive
CN1C(=O)/C(=C2\Nc3ccccc3C2=O)c2cccc(Cl)c21 | inactive | inactive
CCN(CC)CCO/N=C1/C(=C2/C(=O)Nc3c(Br)cccc32)Nc2ccccc21 | inactive | inactive
O=C1Nc2c(Br)cccc2/C1=C1/Nc2ccccc2/C1=N\O | inactive | inactive
O=C1Nc2c(Cl)cccc2/C1=C1/Nc2ccccc2C1=O | inactive | inactive
O=C1Nc2c(Br)cccc2/C1=C1/Nc2ccc(C(=O)O)cc2/C1=N\O | inactive | inactive
O=C1Nc2c(I)cccc2/C1=C1/Nc2ccccc2/C1=N\O | inactive | inactive
O=C1Nc2cc(Br)c([N+](=O)[O-])cc2/C1=C1/Nc2ccccc2/C1=N\O | inactive | inactive
COC(=O)c1ccc2c(c1)C(=O)/C(=C1/C(=O)Nc3c(Br)cccc31)N2 | inactive | inactive
O=C1Nc2c(cccc2C(F)(F)F)/C1=C1/Nc2ccc(C(=O)O)cc2/C1=N\OCCN1CCNCC1 | inactive | inactive
O=C1Nc2c(cccc2C(F)(F)F)/C1=C1/Nc2ccc(-c3nnn[nH]3)cc2/C1=N\O | inactive | inactive
N#Cc1ccc2c(c1)C(=O)/C(=C1/C(=O)Nc3c1cccc3C(F)(F)F)N2 | inactive | inactive
O=C1Nc2c(Br)cccc2/C1=C1/Nc2ccccc2/C1=N\OCCN1CCNCC1 | inactive | inactive

SMILES | Activity (KCL-22 [1]) | Activity (KCL-22 [2])
COC(=O)c1ccc2c(c1)NC(=C1\C(=O)Nc3c(Br)cccc31)/C2=N/O | inactive | inactive
CC(=O)O/N=C1/C(=C2/C(=O)N(C(C)=O)c3cc(Br)c([N+](=O)[O-])cc32)Nc2ccccc21 | inactive | inactive
Cc1cc2c(cc1Br)NC(=O)/C2=C1\Nc2ccccc2C1=O | inactive | inactive
O=C1Nc2c(cccc2C(F)(F)F)/C1=C1/Nc2ccc(-c3nnn[nH]3)cc2C1=O | inactive | inactive
O=C1Nc2c(cccc2C(F)(F)F)/C1=C1/Nc2ccccc2/C1=N\OCCN1CCN(CCO)CC1 | inactive | inactive
O=C1Nc2c(Br)cccc2/C1=C1/Nc2ccc(-c3nnn[nH]3)cc2C1=O | inactive | inactive
CN1C(=O)/C(=C2\Nc3ccccc3\C2=N/O)c2cccc(Br)c21 | inactive | inactive
CC(=O)O/N=C1/C(=C2/C(=O)Nc3cc(Br)c(C)cc32)Nc2ccccc21 | inactive | inactive
O=C1Nc2ccccc2/C1=C1/Nc2cc(Br)ccc2/C1=N\O | inactive | inactive
O=C1Nc2ccccc2/C1=C1/Nc2ccccc2/C1=N\O | inactive | inactive
O=C1Nc2c(Br)cccc2/C1=C1/Nc2ccc(/C=N/O)cc2C1=O | inactive | inactive
COC(=O)c1ccc2c(c1)N/C(=C1\C(=O)Nc3c(Br)cccc31)C2=O | inactive | inactive
O=C1Nc2c(cccc2C(F)(F)F)/C1=C1/Nc2ccccc2/C1=N\OCCN1CCNCC1 | inactive | inactive
COC(=O)c1ccc2c(c1)C(=N\OCCN1CCNCC1)/C(=C1/C(=O)Nc3c1cccc3C(F)(F)F)N2 | inactive | inactive
CN1C(=O)/C(=C2\Nc3ccccc3\C2=N/O)c2cccc(I)c21 | inactive | inactive
O=C1Nc2c(cccc2C(F)(F)F)/C1=C1/Nc2ccccc2C1=O | inactive | inactive
O=C1Nc2c(Br)cccc2/C1=C1/Nc2cc(C(=O)O)ccc2/C1=N\O | inactive | inactive
O=C1Nc2c(I)cccc2/C1=C1/Nc2ccccc2C1=O | inactive | inactive
O=C1Nc2ccccc2/C1=C1/Nc2ccccc2C1=O | inactive | inactive
COC(=O)c1ccc2c(c1)NC(=C1\C(=O)Nc3c1cccc3C(F)(F)F)/C2=N/OCCN1CCNCC1 | inactive | inactive
COC(=O)c1ccc2c(c1)C(=O)/C(=C1/C(=O)Nc3c1cccc3C(F)(F)F)N2 | inactive | inactive
O=C1Nc2cc(Br)c([N+](=O)[O-])cc2/C1=C1/Nc2ccccc2C1=O | inactive | inactive
O=C1Nc2c(F)cccc2/C1=C1/Nc2ccccc2C1=O | inactive | inactive
COC(=O)c1ccc2c(c1)C(=N\O)/C(=C1/C(=O)Nc3c(Br)cccc31)N2 | inactive | inactive
CC(=O)O/N=C1/C(=C2/C(=O)Nc3cc(Br)c([N+](=O)[O-])cc32)Nc2ccccc21 | inactive | inactive
O=C1Nc2cc(Cl)c(Cl)cc2/C1=C1/Nc2ccccc2C1=O | inactive | inactive
